INS-1E ATP HTS – rescue of cytokine-induced death in INS-1E beta cells. INS-1E cytokine-induced death, ATP luminescence, 48 h; normalised: neutral wells 0, positive control 100. protection from cytokine-induced ATP loss, % at 10 µM. 20,000 tested, 0.1% active. AID 488910;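 active = mean replicate protection from cytokine-induced ATP loss at least 50% and at least 75% of replicates each reaching 50%; inconclusive = meets only one of the two criteria, mean or replicate share; inactive = fails both the mean and replicate share criteria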
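Assay system: INS-1E rat insulinoma cells. Amount: 8000 cells per well. Medium: phenol-red-free RPMI with 5% fetal bovine serum. Reagent: IL-1β, TNF-α and IFN-γ cytokine mix. Doses: one compound concentration, pin transfer. Schedule: 48 h co-treatment, 10 min post-lysis read. Detection: CellTiter-Glo luminescence measuring cellular ATP.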
A1 apoptosis 2 – A1 inhibition read as caspase activation; MEF A1-2A-BIM cells, caspase-Glo luminescence, 3 h; percent of clofoctol response, DMSO zero; caspase activation, % (no concentration beside the values); 24,000 tested, under 10 active; in the data active = caspase activation above about 5.9%; inconclusive = no clear call, values can overlap the other calls; inactive = below about 2.2%
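Material: A1-2A-BIM-expressing MEF cells. Buffer or medium: RPMI-1640 plus 10% FBS. Incubation: cells settled overnight, compound exposure 3 h at 37 °C, 5% CO2. Signal: Caspase-Glo 3/7 luminescence, 1 h at room temperature.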
T cruzi HTS – intracellular Trypanosoma cruzi inhibition; intracellular Trypanosoma cruzi in host cells, plate reader; activity score (inhibition), % at 5.01 µM; 22,000 tested, 4.9% active; in the data active = activity score above about 55%; inconclusive = no clear call, values can overlap the other calls;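 also: parasites and compound incubated about four days before reading; 0% = median of neutral control wells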
Active calls of the source: *. This is one part of a sample in which hits are shown more often than they occur.

What do the screens show for `C[C@H](CO)N1C[C@H](C)[C@@H](CN(C)Cc2ccc(C(=O)O)cc2)OCCCC[C@H](C)Oc2ccc(NC(=O)CCCN(C)C)cc2C1=O`?
A1 apoptosis 2: 1

What do the screens show for `COc1cccc(NC(=O)N(C)C[C@H]2OCc3cnnn3CCCC(=O)N([C@H](C)CO)C[C@H]2C)c1`?
A1 apoptosis 2: -1; T cruzi HTS: -2

Results for C[C@H]1CN([C@@H](C)CO)C(=O)c2cccc(NC(=O)Nc3cccc4ccccc34)c2O[C@H]1CN(C)C(=O)Nc1ccc(C(F)(F)F)cc1 ?
INS-1E ATP HTS: -29; A1 apoptosis 2: 1; T cruzi HTS: 63*

What do the screens show for `NC(=O)NCC#Cc1ccc2c(c1)[C@]1(C(=O)N2)[C@H](C(=O)O)[C@H]2C(=O)O[C@H](c3ccccc3)[C@H](c3ccccc3)N2[C@@H]1c1ccc(OCCO)cc1`?
A1 apoptosis 2: 0

What do the screens show for `C[C@@H]1CCCCO[C@H](CN(C)S(=O)(=O)c2cccs2)[C@@H](C)CN([C@H](C)CO)C(=O)c2cc(NC(=O)Nc3ccc(C(F)(F)F)cc3)ccc2O1`?
INS-1E ATP HTS: -15; T cruzi HTS: 62*

What do the screens show for `COc1ccc(NC(=O)Nc2ccc3c(c2)CC(=O)N([C@H](C)CO)C[C@H](C)[C@H](CN(C)Cc2ccc(Oc4ccccc4)cc2)O3)cc1`?
INS-1E ATP HTS: -37; A1 apoptosis 2: 0; T cruzi HTS: 32

What do the screens show for `C[C@@H]1CN([C@@H](C)CO)C(=O)c2cc(NC(=O)Nc3cccc4ccccc34)ccc2O[C@@H](C)CCCCO[C@@H]1CN(C)Cc1ccc2c(c1)OCO2`?
A1 apoptosis 2: 0

Results for C[C@H](CO)N1C[C@H](C)[C@H](CN(C)CC2CCCCC2)Oc2ccc(NC(=O)Nc3ccc4c(c3)OCO4)cc2CC1=O ?
INS-1E ATP HTS: 4; A1 apoptosis 2: 0; T cruzi HTS: 2

Results for COc1ccc(NC(=O)N(C)C[C@@H]2Oc3c(NC(=O)Nc4ccc(C(F)(F)F)cc4)cccc3C(=O)N([C@H](C)CO)C[C@H]2C)cc1 ?
INS-1E ATP HTS: -12; A1 apoptosis 2: -1; T cruzi HTS: 60*

How did C[C@@H]1CN([C@H](C)CO)C(=O)CCCn2cc(nn2)CO[C@H]1CN(C)Cc1ccc2c(c1)OCCO2 do in these assays?
A1 apoptosis 2: 0; T cruzi HTS: -12

What do the screens show for `C[C@@H]1CCCCO[C@@H](CN(C)Cc2ccc(C(=O)Nc3ccccc3N)cc2)[C@@H](C)CN([C@H](C)CO)C(=O)c2cc(NC(=O)Nc3ccc(C(F)(F)F)cc3)ccc2O1`?
INS-1E ATP HTS: -45; A1 apoptosis 2: 1; T cruzi HTS: 81*

Results for C[C@@H]1CN([C@H](C)CO)C(=O)Cc2cc(NS(=O)(=O)c3ccc(Cl)cc3)ccc2O[C@@H]1CN(C)Cc1ccc(Oc2ccccc2)cc1 ?
INS-1E ATP HTS: -27; T cruzi HTS: 61*

What do the screens show for `C[C@H]1CN([C@@H](C)CO)C(=O)c2cccc(NC(=O)Nc3ccc(C(F)(F)F)cc3)c2O[C@H]1CN(C)C(=O)Nc1ccc(F)cc1`?
INS-1E ATP HTS: -57; A1 apoptosis 2: 0; T cruzi HTS: 60*

How did COc1ccc(C#Cc2cnc3c(c2)C(=O)N([C@H](C)CO)C[C@H](C)[C@H](CN(C)Cc2ccccc2)O3)cc1OC do in these assays?
A1 apoptosis 2: 0; T cruzi HTS: 15

What do the screens show for `CC(C)(C)OC(=O)NC1(/C=N/NC(=O)c2cccc(C(=O)NO)c2)CCCC1`?
INS-1E ATP HTS: -12; T cruzi HTS: -9

What do the screens show for `C[C@H](CO)N1C[C@H](C)[C@H](CN(C)S(=O)(=O)c2cccs2)OCCCC[C@H](C)Oc2ccc(NS(=O)(=O)c3cccs3)cc2C1=O`?
A1 apoptosis 2: -1

What do the screens show for `C[C@H]1CN([C@@H](C)CO)C(=O)c2cccc(NC(=O)c3cnccn3)c2O[C@@H]1CN(C)Cc1ccc(Cl)c(Cl)c1`?
INS-1E ATP HTS: -8; T cruzi HTS: -11

What do the screens show for `Cc1noc(C)c1S(=O)(=O)Nc1ccc2c(c1)CC(=O)N([C@H](C)CO)C[C@@H](C)[C@@H](CN(C)Cc1ccc(-c3ccccc3)cc1)O2`?
INS-1E ATP HTS: -21; A1 apoptosis 2: -2; T cruzi HTS: 60*

Results for COc1ccc(CN(C)C[C@@H]2Oc3c(NC(=O)Nc4ccc5c(c4)OCO5)cccc3C(=O)N([C@H](C)CO)C[C@@H]2C)cc1 ?
INS-1E ATP HTS: -1; A1 apoptosis 2: 0; T cruzi HTS: -9

Results for COc1ccc(NC(=O)Nc2ccc3c(c2)C(=O)N([C@H](C)CO)C[C@H](C)[C@H](CN(C)Cc2ccc(Cl)c(Cl)c2)OCCCC[C@@H](C)O3)cc1 ?
INS-1E ATP HTS: -28; T cruzi HTS: 64*

What do the screens show for `COc1ccc([Si](C)(C)[C@H]2[C@H](CCO)O[C@@]3(C(=O)N(c4ccccc4)c4ccccc43)[C@@H]2C)cc1`?
A1 apoptosis 2: -1

How did C[C@H]1CN([C@@H](C)CO)C(=O)Cc2cc(NC(=O)Nc3ccc(C(F)(F)F)cc3)ccc2O[C@H]1CN(C)Cc1ccc(Oc2ccccc2)cc1 do in these assays?
INS-1E ATP HTS: -19; A1 apoptosis 2: -1; T cruzi HTS: 4

How did C[C@H]1CN([C@@H](C)CO)C(=O)c2cccc(NC(=O)NC3CCCCC3)c2O[C@@H]1CN(C)C(=O)Nc1ccccc1 do in these assays?
INS-1E ATP HTS: -3; A1 apoptosis 2: -1; T cruzi HTS: -14

How did COc1ccc(S(=O)(=O)Nc2ccc3c(c2)C(=O)N([C@@H](C)CO)C[C@H](C)[C@H](CN(C)Cc2ccc(Oc4ccccc4)cc2)O3)cc1 do in these assays?
INS-1E ATP HTS: -48; T cruzi HTS: 74*

How did C[C@H](CO)N1C[C@H](C)[C@@H](CN(C)C(=O)Nc2ccc3c(c2)OCO3)OCc2cnnn2CCCC1=O do in these assays?
A1 apoptosis 2: 0; T cruzi HTS: -13

What do the screens show for `COc1ccc(CN(C)C[C@@H]2Oc3ccc(NC(=O)Nc4ccc(OC)cc4)cc3C(=O)N([C@@H](C)CO)C[C@H]2C)cc1`?
INS-1E ATP HTS: 2; A1 apoptosis 2: 0; T cruzi HTS: 11

How did COc1ccc(NC(=O)Nc2cccc3c2O[C@@H](CN(C)S(=O)(=O)c2ccc(OC)cc2)[C@H](C)CN([C@H](C)CO)C3=O)cc1 do in these assays?
INS-1E ATP HTS: -7; A1 apoptosis 2: 1; T cruzi HTS: 17

What do the screens show for `COc1ccc(S(=O)(=O)Nc2ccc3c(c2)C(=O)N([C@H](C)CO)C[C@@H](C)[C@@H](CN(C)Cc2ccc(Oc4ccccc4)cc2)O3)cc1`?
INS-1E ATP HTS: -14; T cruzi HTS: -12

What do the screens show for `C[C@@H]1CN([C@@H](C)CO)C(=O)c2cc(NC(=O)Cn3cnnn3)ccc2O[C@@H]1CN(C)Cc1ccc(C(=O)O)cc1`?
T cruzi HTS: -12

Screening results from PubChem BioAssay.
